The nature of series [1]: Solubility in aqueous solution. It is filed as physicochemical. The conditions noted are these: observation.
Series [2] concerns the target T1, recombinant dg-Bcan protein (Homo sapiens, UniProt Q96GW7).
T1 sequence (Q96GW7 23-911): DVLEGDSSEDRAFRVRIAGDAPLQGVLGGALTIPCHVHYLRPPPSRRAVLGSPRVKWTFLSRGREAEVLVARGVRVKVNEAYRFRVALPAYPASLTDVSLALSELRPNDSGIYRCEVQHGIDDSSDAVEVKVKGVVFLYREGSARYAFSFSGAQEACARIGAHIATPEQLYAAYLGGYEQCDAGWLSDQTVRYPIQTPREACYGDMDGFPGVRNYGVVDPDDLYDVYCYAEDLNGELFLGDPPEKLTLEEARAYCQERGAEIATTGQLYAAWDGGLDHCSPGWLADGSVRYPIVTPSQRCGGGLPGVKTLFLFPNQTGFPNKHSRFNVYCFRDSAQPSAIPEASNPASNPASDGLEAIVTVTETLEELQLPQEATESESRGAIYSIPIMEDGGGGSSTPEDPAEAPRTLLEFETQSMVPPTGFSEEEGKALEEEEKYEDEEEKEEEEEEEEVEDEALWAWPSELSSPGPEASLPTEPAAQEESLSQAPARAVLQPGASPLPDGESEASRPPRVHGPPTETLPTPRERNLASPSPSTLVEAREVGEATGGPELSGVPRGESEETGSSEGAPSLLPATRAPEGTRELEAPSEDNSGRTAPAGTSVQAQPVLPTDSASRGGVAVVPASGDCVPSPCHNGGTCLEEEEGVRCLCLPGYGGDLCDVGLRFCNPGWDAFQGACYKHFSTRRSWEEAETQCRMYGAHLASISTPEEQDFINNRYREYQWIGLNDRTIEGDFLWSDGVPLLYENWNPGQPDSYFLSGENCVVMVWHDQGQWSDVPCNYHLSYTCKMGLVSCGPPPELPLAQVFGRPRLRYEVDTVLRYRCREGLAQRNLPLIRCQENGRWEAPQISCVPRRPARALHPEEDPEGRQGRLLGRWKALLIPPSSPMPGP
In words: Octet binding kinetics analysis, recombinant dg-Bcan. The following applies: Octet RED. The method in brief: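 Binding kinetics of test peptides measured by biolayer interferometry (Octet RED384) against recombinant human brevican, deglycosylated before use and held in PBS with 0.1 mM EDTA, pH 6.8. Fully glycosylated Bcan served as a comparison protein. The run used working buffer (0.9% NaCl irrigation, 0.05% Tween) with 1000 rpm agitation at 30°C. KD and Rmax came from a one-site specific binding non-linear regression fit.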

BTP-2: in series [1], the “solubility in aqueous solution” value is “insoluble and precipitated in aqueous solution”.
On to Scr-7, for which the “dg-Bcan protein binding” value in series [2] is listed as “did not exhibit dg-Bcan protein binding”.

The record behind these values is article PMC8114962 (Advanced therapeutics, 2021).
